Laboratory results published in PubChem BioAssay AID449763 (Sanford-Burnham Center for Chemical Genomics, 2010).
The campaign covered roughly 330,000 compounds. About 1,100 (0.33%) were called active.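 Rule for the calls: active = at 10 µM dose, activation of 40% or more, normalized to positive control; inactive = the rest.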 The full list was thinned out, with actives kept by preference.

assay: activators of apoptotic CHOP UPR arm, primary screen, cell-based, CHO-CHOP luciferase reporter, luminescence, uHTS (AID 449763); conditions: at 10 µM, active compounds read high, percent of tunicamycin response over DMSO baseline;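 note: 100% = tunicamycin at 10 µg/mL and 0% = DMSO alone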
Procedure, shortened: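 System: CHO-CHOP luciferase reporter cell line | Buffer or medium: F12 medium containing 10% fetal bovine serum | Doses: One dose, 10 µM in 0.5% DMSO | Times: 6 h compound exposure at 37 °C after overnight seeding | Signal: Luciferase luminescence | Read-out: % activation vs tunicamycin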

activation, inactive:
COc1ccc(-c2ccc(Nc3ccc(S(=O)(=O)N4CCCC4)cc3)nn2)cc1OC 3.88%
CCN(CC)C(=O)Cn1cc(S(=O)(=O)CC(=O)NCc2ccc3c(c2)OCO3)c2ccccc21 -0.829%
O=C(NCc1ccc(Cl)cc1)c1cc(=O)nc2sc(-c3ccccc3)nn12 -2.04%
Cc1cccc(NC(=O)C2CC(=O)OC23CCCC3)c1 (stereo not given) 0.24%
COCCSc1nnc(NC(=O)CCS(=O)(=O)Cc2ccccc2)s1 -0.572%
COC(=O)c1c(NC(=O)CCN2CCOCC2)sc2c1CCCC2 0.577%
CC1=CC(C)(C)Nc2ccc(OC(=O)C(Cc3ccccc3)N3C(=O)C4CCCCC4C3=O)cc21 (stereo not given) -1.34%
CC(C)CNS(=O)(=O)c1ccc(CCC(=O)NCc2ccc(Cl)cc2)cc1 0.956%
O=C(NCc1ccco1)c1sc2cccc(F)c2c1Cl 2.12%
O=C(N/N=C/c1ccc(O)c(O)c1)C1c2ccccc2Oc2ccccc21 3.18%
O=C(Nc1ccc(S(=O)(=O)N2CCOCC2)cc1)c1ccc2ncsc2c1 2.81%
O=C(NCCCn1ccnc1)C(=O)c1cn(CC(=O)N2CCCCCC2)c2ccccc12 1.32%
CCCCCCC(=O)N(O)C1CC(=O)N(c2ccccc2)C1=O (stereo not given) 1.5%
CCN(C(=O)CSc1nc(N)cc(=O)[nH]1)C1CCS(=O)(=O)C1 (stereo not given) 1.25%
O=C(CN1CCN(S(=O)(=O)c2cccc(Cl)c2)CC1)N1CCCCC1 -0.576%
Cc1ccc(Nc2nc(N)nc(CN3CCN(Cc4ccccc4)CC3)n2)cc1Cl 0.453%
CCOC(=O)CCc1c(C)c(C#N)c2[nH]c3ccccc3n2c1=O -1.06%
CCCCn1nc(C(=O)N2CCc3ccccc32)c2ccccc2c1=O -1.34%
O=C(NCCCCO)C(F)(F)C(F)(F)C(F)(F)C(=O)NCCCCO 2.68%
Cc1ccc(OCC(=O)Nc2ccc(NC(=O)c3cccs3)cc2)c(C)c1 0.176%

activation, active:
CCCc1cc(=S)n2c([nH]c3ccccc32)c1C#N 54.1%
CCCCCC(=O)Nc1ccc(C(=O)N/N=C/c2ccc([N+](=O)[O-])cc2)cc1 90.2%
O=C(CCl)Nc1cccc(CP(=O)(c2ccccc2)c2ccccc2)c1 60.2%
Nc1nc(CC(=O)CSc2ccc(Cl)cc2)nc(Nc2ccc(F)cc2)n1 42.4%
C=CS(=O)c1sc(Cl)c(N2CCOCC2)c1[N+](=O)[O-] (stereo not given) 97.2%
